From ChEMBL document CHEMBL1126657, “Benzylamine antioxidants: relationship between structure, peroxyl radical scavenging, lipid peroxidation inhibition, and cytoprotection” (1993) come the findings set out here.

The nature of test [1]: Percent inhibition of 2,2'-azobis(2-amidinopropane)dihydrochloride induced decay of (R)-phycoerythrin fluorescence emission. Format: functional. Details: concentration or dose not given beside the values. The conditions noted are these: dose or concentration not given here. In a few lines: (§1)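 R-PE (4.5 × 10⁻⁸ M stock) was mixed with test agent (3 μM stock; 1 μM final) in 75 mM phosphate buffer pH 7.0 and equilibrated 5 min at 37 °C. AAPH (12 mM stock, freshly made) was then added. Fluorescence (ex 544, em 590 nm) was read every 5 min for 25 min and normalized to 0 min. Percent inhibition at 15 min = (sample − AAPH)/(control − AAPH) × 100, n = 4.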

Another test is filed under the species Oryctolagus cuniculus. As to the kind of experiment: Inhibition of iron-dependent peroxidation of rabbit vesicular membrane lipids (minimum test concentration that gave greater than 50% inhibition). Format: functional. The essentials: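 Lipids from rabbit brain vesicular membranes were peroxidized in an iron-dependent system. Value is the minimum tested concentration giving ≥50% inhibition (μM), n = 3.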

The species entered for test [2] is Rattus norvegicus. As to the kind of experiment: Percent viability of rat hippocampal neurons exposed to hydrogen peroxide (50 uM) in the presence of the test agent (5 uM). Format: functional. In a few lines:
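Primary rat hippocampal neuron cultures were given test agent (5 μM) and exposed for 15 min to H2O2 (50 μM). Survival was scored by vital dye staining 18 h later. n = 3 cultures prepared on different days, mean ± SD.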

Test [3] relates to Rattus norvegicus. As to the kind of experiment: Hypotensive effect in anesthetized normotensive rat expressed as effective dose; Study. It is filed as functional, organism-based.
Test [4] is described as follows: percent inhibition of 2,2'-azobis(2-amidinopropane)dihydrochloride induced decay of (R)-phycoerythrin fluorescence emission. Format: functional. Details: concentration or dose not given beside the values. The conditions noted are these: dose or concentration not given here. The essentials:
as §1

The subject of test [5] is Rattus norvegicus. Briefly: Hypotensive effect in anesthetized normotensive rat expressed as effective dose. Format: functional.
In test [6] the test system is Rattus norvegicus. As to the kind of experiment: Hypotensive effect in anesthetized normotensive rat expressed as effective dose; No effect. Format: functional, organism-based.
Test [7] has as its system Rattus norvegicus. As to the kind of experiment: Hypotensive effect in up to 0.1 mg/kg, slight pressor response (~16-17%) at 1 mg/kg. It is filed as functional, organism-based.

SMILES strings stand for the structures. Converted amounts (≈) assume the structure as drawn. The source made the active and inactive calls. The rule behind the calls is not given here. Some results are limits rather than exact numbers.

As a reminder, the inhibition is the relative decrease from the control value, in per cent. As a reminder, the MIC is the least concentration at which growth counts as inhibited. In turn, `CCCCCOc1cc(CN(C)C)cc(OCCCCC)c1O.Cl` showed an inhibition in test [1] of 44.9%. The same compound registered an MIC in the test listed under Oryctolagus cuniculus of 2.3 µM. The Cell viability in the test filed under Rattus norvegicus [2] came out at 51.2%. Moreover, the ED20 entry in the test on Rattus norvegicus [3] was “Study”.
In test [4], `CCCCCCCOc1c(O)cc(CN(C)C)cc1O.Cl` gave an inhibition of 43.8%. In the test listed under Oryctolagus cuniculus, 30 µM was the least that counted as inhibitory (MIC). Besides, in the test filed under Rattus norvegicus [2], the Cell viability is 47%.
As for `CCCCCN(CCCCC)Cc1cc(OC)c(O)c(OC)c1.Cl`, the inhibition in test [1] stood at 50.6%. In addition, the lowest concentration to inhibit growth in the test listed under Oryctolagus cuniculus (MIC) was 30 µM. Besides, the Cell viability in the test filed under Rattus norvegicus [2] was 35.5%. This compound also came in with an ED20 in the test on Rattus norvegicus [5] greater than 1 mg/kg.
The corresponding values for `CCCOc1cc(CN(C)C)cc(OCCC)c1O.Cl` are 91.8%, 30 µM, 31.3% and 1 mg/kg.
With `CCNCc1cc(OC)c(O)c(OC)c1.Cl`, in test [1], the inhibition amounted to 71.8%. This compound also displayed an MIC in the test filed under Oryctolagus cuniculus greater than 100 µM. The Cell viability in the test filed under Rattus norvegicus [2] is 3.1%. In the test with Rattus norvegicus [6], the ED20 entry is “inactive”.
`CCCCCNCc1cc(OC)c(O)c(OC)c1.Cl` gave an inhibition in test [1] of 61.6%. The MIC in the test filed under Oryctolagus cuniculus is greater than 100 µM. In addition, the Cell viability in the test filed under Rattus norvegicus [2] is on record as 29%. The ED20 result in the test with Rattus norvegicus [6] is “inactive”.
For the compound `CN(C)Cc1cc(OC2CCCC2)c(O)c(OC2CCCC2)c1.Cl`, in test [1], the inhibition is 74.3%. This compound came in with an MIC in the test listed under Oryctolagus cuniculus of 10 µM. In the test listed under Rattus norvegicus [2], the Cell viability was determined as 28.9%. Also, the ED20 entry in the test with Rattus norvegicus [3] is listed as “Study”.
Turning to `CCCCN(CCCC)Cc1cc(OC)c(O)c(OC)c1.Cl`, the inhibition in test [1] was 66.6%. Further, the MIC in the test filed under Oryctolagus cuniculus was greater than 100 µM. Besides, in the test filed under Rattus norvegicus [2], the Cell viability was determined as 26.4%. In addition, the ED20 entry in the test with Rattus norvegicus [6] is “inactive”.
In turn, `CCC(CC)Oc1cc(CN(C)C)cc(OC(CC)CC)c1O.Cl` displayed an inhibition in test [1] of 66.8%. In addition, in the test listed under Oryctolagus cuniculus, the lowest concentration to inhibit growth (MIC) was 10 µM. Also, the Cell viability in the test listed under Rattus norvegicus [2] was 15.2%. The compound also gave an ED20 with Rattus norvegicus [5] of 0.42 mg/kg.
The compound `CCCOC(=O)c1cc(O)c(O)c(O)c1` [PROPYL GALLATE] yielded an inhibition in test [4] of 40%. In the test filed under Oryctolagus cuniculus, this compound gave an MIC of 3 µM (≈ 0.637 µg/mL).
In test [1], `COc1cc(CN(CC(C)C)CC(C)C)cc(OC)c1O.Cl` gave an inhibition of 63.7%. Moreover, in the test listed under Oryctolagus cuniculus, inhibition of growth (MIC) required 30 µM. Further, in the test listed under Rattus norvegicus [2], the Cell viability is given as 28.7%. Further, the ED20 result in the test with Rattus norvegicus [6] is “inactive”.
For the compound `CCCCCCCOc1cc(CN2CCN(CCO)CC2)cc(OC)c1O.Cl.Cl`, in test [4], the inhibition was 64.4%. The compound also showed an MIC in the test filed under Oryctolagus cuniculus of 2.3 µM. Further, the Cell viability in the test filed under Rattus norvegicus [2] amounted to 63%. This compound also displayed an ED20 in the test with Rattus norvegicus [5] greater than 1 mg/kg.
As to `CNCc1cc(OC)c(O)c(OC)c1.Cl`, in test [1], the inhibition was found to be 75.8%. Also, in the test listed under Oryctolagus cuniculus, the MIC is greater than 100 µM. For the same compound, in the test filed under Rattus norvegicus [2], the Cell viability worked out at 7.5%. Besides, in the test with Rattus norvegicus [6], the ED20 result is “inactive”.
On to `CCCCNCc1cc(OC)c(O)c(OC)c1.Cl`, for which, in test [1], the inhibition is 62.4%. Besides, in the test filed under Oryctolagus cuniculus, the MIC is greater than 100 µM. The Cell viability in the test listed under Rattus norvegicus [2] came to 17.1%. For the same compound, in the test with Rattus norvegicus [6], the ED20 entry was “inactive”.
For `CCCCCCNCc1cc(OC)c(O)c(OC)c1.Cl` the same measures were 65.2%, 100 µM, 42.6% and “inactive”.
In the test listed under Oryctolagus cuniculus, `CCCCCCCNCc1cc(OC(C)C)c(O)c(OC(C)C)c1.Cl` registered an MIC of 10 µM. Also, in the test filed under Rattus norvegicus [2], the Cell viability worked out at 43.5%. The ED20 in the test with Rattus norvegicus [5] is greater than 1 mg/kg.
The compound `CC(C)Oc1cc(CN(C)C)cc(OC(C)C)c1O.Cl` came in with an inhibition in test [1] of 69.3%. Further, the MIC in the test filed under Oryctolagus cuniculus was greater than 100 µM. In addition, the Cell viability in the test filed under Rattus norvegicus [2] worked out at 35.8%. Moreover, the ED20 entry in the test on Rattus norvegicus [6] is “inactive”.
With `CCCNCc1cc(OC)c(O)c(OC)c1.Cl`, in test [1], the inhibition was found to be 80.1%. In addition, the MIC in the test listed under Oryctolagus cuniculus was greater than 100 µM. In addition, the Cell viability in the test listed under Rattus norvegicus [2] is recorded as 13.3%. Further, the ED20 result in the test with Rattus norvegicus [6] was “inactive”.
In turn, `COc1cc(CN(C)C)cc(OC)c1O.Cl` returned an inhibition in test [1] of 69%. In addition, in the test listed under Oryctolagus cuniculus, the MIC was greater than 100 µM. Besides, in the test listed under Rattus norvegicus [2], the Cell viability came out at 5.2%. In addition, in the test with Rattus norvegicus [6], the ED20 entry was “inactive”.
As for `CCCCCCCOc1cc(CN(C)C)cc(OCCCCCCC)c1O.Cl`, the inhibition in test [4] was 7.2%. This compound also showed an MIC in the test filed under Oryctolagus cuniculus of 1 µM. Moreover, the Cell viability in the test listed under Rattus norvegicus [2] came out at 75.7%.
Compound `CCCCOc1cc(CN(C)C)cc(OCCCC)c1O.Cl` yielded an inhibition in test [1] of 73.3%. Further, the MIC in the test filed under Oryctolagus cuniculus was found to be 10 µM. Moreover, the Cell viability in the test listed under Rattus norvegicus [2] amounted to 35.8%. The compound also yielded an ED20 in the test with Rattus norvegicus [5] of 1 mg/kg.
Regarding `CCCCCNCc1cc(OC(C)C)c(O)c(OC(C)C)c1.Cl`, in the test filed under Oryctolagus cuniculus, the MIC is 30 µM. The Cell viability in the test listed under Rattus norvegicus [2] came out at 42.8%. This compound also had an ED20 with Rattus norvegicus [5] greater than 1 mg/kg.
For the compound `CCN(CC)Cc1cc(OC)c(O)c(OC)c1.Cl`, in test [1], the inhibition was found to be 66.7%. In the test filed under Oryctolagus cuniculus, this compound displayed an MIC greater than 100 µM. The Cell viability in the test listed under Rattus norvegicus [2] worked out at 3.7%. For the same compound, the ED20 entry in the test on Rattus norvegicus [6] was “inactive”.
In test [4], `CCCCCCCCCNCc1cc(OC)c(O)c(OC)c1.Cl` gave an inhibition of 52.9%. The compound also had an MIC in the test filed under Oryctolagus cuniculus of 5.3 µM. The Cell viability in the test listed under Rattus norvegicus [2] is listed as 47.1%. The ED20 entry in the test on Rattus norvegicus [7] is on record as “Pressor”.
For `CCCCCCCOc1cc(CN(C)C)cc(OC)c1O.Cl`, in test [4], the inhibition came to 62.5%. The MIC in the test listed under Oryctolagus cuniculus amounted to 2.3 µM. Besides, in the test filed under Rattus norvegicus [2], the Cell viability came out at 44%. This compound returned an ED20 in the test on Rattus norvegicus [5] greater than 1 mg/kg.
Turning to `CCCN(CCC)Cc1cc(OC)c(O)c(OC)c1.Cl`, in test [1], the inhibition was found to be 63.7%. This compound registered an MIC in the test listed under Oryctolagus cuniculus greater than 100 µM. Moreover, in the test filed under Rattus norvegicus [2], the Cell viability is 5.4%. The ED20 entry in the test with Rattus norvegicus [6] is “inactive”.
Turning to `CCCCCCCOc1c(O)cc(CN2CCN(CCO)CC2)cc1O.Cl.Cl`, the inhibition in test [4] came out at 60.3%. In the test filed under Oryctolagus cuniculus, 30 µM was the least that counted as inhibitory (MIC). Further, the Cell viability in the test filed under Rattus norvegicus [2] was determined as 50.3%.
For `CCCCCCCNCc1cc(OC)c(O)c(OC)c1.Cl`, the inhibition in test [4] is 63.5%. The compound also came in with an MIC in the test listed under Oryctolagus cuniculus of 30 µM. The Cell viability in the test listed under Rattus norvegicus [2] came out at 48.3%.
`CC(C)Oc1cc(CN2CCN(CCO)CC2)cc(OC(C)C)c1O.Cl.Cl`: in test [1], the inhibition amounted to 71.6%. In addition, the MIC in the test filed under Oryctolagus cuniculus was greater than 100 µM. The Cell viability in the test listed under Rattus norvegicus [2] came to 45.3%. In addition, the ED20 entry in the test with Rattus norvegicus [6] was “inactive”.
In the case of `CCOc1cc(CN(C)C)cc(OCC)c1O.Cl`, the inhibition in test [1] stood at 71.6%. The compound also showed a minimal inhibitory concentration (MIC) in the test filed under Oryctolagus cuniculus of 100 µM. The Cell viability in the test filed under Rattus norvegicus [2] worked out at 14.7%. Moreover, the ED20 entry with Rattus norvegicus [6] was “inactive”.
In turn, `CCCCCCCCNCc1cc(OC)c(O)c(OC)c1.Cl` yielded an inhibition in test [4] of 60.9%. In the test filed under Oryctolagus cuniculus, this compound showed an MIC of 10 µM. In addition, in the test filed under Rattus norvegicus [2], the Cell viability is 59.8%. Besides, the ED20 result in the test on Rattus norvegicus [7] is reported as “Pressor”.
`CCCCCCOc1cc(CN(C)C)cc(OCCCCCC)c1O.Cl` displayed an inhibition in test [4] of 17.6%. Further, in the test filed under Oryctolagus cuniculus, the MIC is 1 µM. Further, in the test listed under Rattus norvegicus [2], the Cell viability is reported as 73.1%. The ED20 with Rattus norvegicus [5] was determined as 0.36 mg/kg.
